The source of these data is ChEMBL document CHEMBL3745635, “Cytotoxic Orbitide from the Latex of Croton urucurana” (J Nat Prod, 2015).

One data set deals with 786-0. The data set can be described thus: Cytotoxicity against human 786-0 cells assessed as growth inhibition after 48 hrs by sulforhodamine B assay. It counts as functional. Particulars: 786-0, 48 h. In outline:
(§1)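 Cells seeded at 7.5 × 10^3 per well. Samples were dissolved in DMSO, aliquoted and stored at −20 °C. GI50 values are means of three independent experiments, each run in triplicate. Doxorubicin served as positive control.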
For orientation: In SRB staining, fixed cells bind dye roughly in proportion to their protein.

For a further data set, the system named is HT-29. The data set can be described thus: Cytotoxicity against human HT-29 cells assessed as growth inhibition after 48 hrs by sulforhodamine B assay. It counts as functional. Particulars: HT-29, 48 h. In outline:
as §1

Another data set concerns MCF7. The data set can be described thus: Cytotoxicity against human MCF7 cells assessed as growth inhibition after 48 hrs by sulforhodamine B assay. The format is functional. Particulars: MCF7, 48 h. In outline: as §1
Data set [1] can be described thus: Cytotoxicity against human NCI-ADR-RES cells assessed as growth inhibition after 48 hrs by sulforhodamine B assay. The format is functional. In short, it runs like this: as §1
For a further data set, the system named is HepG2. The data set can be described thus: Cytotoxicity against human HepG2 cells assessed as growth inhibition after 48 hrs by sulforhodamine B assay. It counts as functional. Particulars: HepG2, 48 h. In outline: as §1
Data set [2] can be described thus: Cytotoxicity against human PC3 cells assessed as growth inhibition after 48 hrs by sulforhodamine B assay. It counts as functional. Particulars: PC-3, 48 h. In outline: as §1
Data set [3] can be described thus: Cytotoxicity against mouse NIH/3T3 cells assessed as growth inhibition after 48 hrs by sulforhodamine B assay. The format is cell-based, NIH3T3. In outline:
as §1

Converted amounts (≈) assume the structure as drawn. Residues, ends and D or L forms follow the SMILES beside them.

In the case of `CC(C)C[C@@H]1NC(=O)[C@H](CO)NC(=O)CNC(=O)[C@H](CC(C)C)NC(=O)[C@H](CC(N)=O)NC(=O)CNC(=O)[C@H](Cc2ccccc2)NC(=O)[C@H](C)NC(=O)CNC1=O` (cyclo(AFGNLGSLG)), the GI50 (in general, the concentration giving 50% growth inhibition) worked out at 18.7 µg/mL (≈ 22.9 µM) in the data set with 786-0; 37.3 µg/mL (≈ 45.6 µM) with HT-29; 35.5 µg/mL (≈ 43.4 µM) in the data set on MCF7; 4.8 µM in data set [1]; 41.3 µg/mL (≈ 50.6 µM) with HepG2; 29.8 µg/mL (≈ 36.5 µM) in data set [2]. Also, in data set [3], the GI50 at 48 h is over 306 µM.

Consider `COc1cccc2c1C(=O)c1c(O)c3c(c(O)c1C2=O)C[C@@](O)(C(=O)CO)C[C@@H]3O[C@H]1C[C@H](N)[C@H](O)[C@H](C)O1` [DOXORUBICIN], for which the GI50 in the data set with 786-0 is 0.15 µg/mL (≈ 0.276 µM); with HT-29 it was 0.85 µg/mL (≈ 1.56 µM); with MCF7 it was 0.07 µg/mL (≈ 0.129 µM); in data set [1], 5.1 µM; in the data set with HepG2, 0.25 µg/mL (≈ 0.46 µM); in data set [2], 0.22 µg/mL (≈ 0.405 µM). Besides, in data set [3], the GI50 at 48 h was 4 µM.
